Assays:
[1] = Selectivity index, ratio of CC50 for MDCK cells to EC50 for Influenza A virus (A/PR8/34(H1N1)); format: toxicity, cell-based; conditions: dog, read-out: Ratio CC50/EC50
[2] = test system: Radical scavenging activity; assay: Antioxidant activity assessed as DPPH radical scavenging activity for 10 mins; format: functional
Summary of the method: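 Test compound in DMSO/MeOH 1:9 (0–20.0 mM, solution added) mixed 1:1 by volume with 0.1 mM DPPH in the same solvent; absorbance change followed at 540 nm over 10 min. IC50 is the concentration giving 50% absorbance reduction; three measurements in three independent experiments, mean with standard deviation.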

[3] = Cytotoxicity against MDCK cells after 2 hrs by MTT assay; format: cell-based, Canis lupus familiaris; conditions: dog
Summary of the method: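 MDCK cells seeded at 1.5×10^4 per well in DMEM/10% FCS for 4–5 h, washed, exposed to compound in Opti-MEM I with 0.2% DMSO for 2 h. Then washed and kept in DMEM with 0.2% BSA for 24 h at 37 °C, 5% CO2. Viability by MTT reduction; CC50 relative to untreated wells.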

Liver microsomes = assay: Antioxidant activity in Wistar rat liver microsomes assessed as inhibition of lipid peroxidation after 1 hr by thiobarbiturate color reaction; format: functional, Microsome
Summary of the method: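 Wistar rat liver microsomes in 50 mM Tris-HCl, 100 mM KCl, 0.1 mM EDTA, pH 7.4 (0.625 mg protein/mL). Compound (0–100 μM in DMSO, as added) incubated with tert-butylhydroperoxide (10 mM stock) at 37 °C for 1 h. TBA/TCA added, heated 90 °C 15 min, centrifuged, read at 535 nm. IC50 is 50% inhibition of colour; triplicates in three experiments.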

Influenza A virus = assay: Antiviral activity against Influenza A virus (A/PR8/34(H1N1)) infected in MDCK cells assessed as inhibition of plaque formation; format: functional, organism-based; conditions: A/Puerto Rico/8/1934(H1N1)
Summary of the method: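 Compound premixed with virus in Opti-MEM I with 0.2% DMSO for 30 min at room temperature. The mixture was applied to confluent MDCK monolayers (MOI 2.5×10^-4) for 1 h at room temperature, then washed. Cells were overlaid with agar medium containing trypsin and 0.2% BSA for about 2 days at 37 °C, then fixed with glutaraldehyde and stained with methylene blue. EC50 is the concentration cutting plaque number 50% versus untreated.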

| Compound | selectivity ratio [1] | IC50 [2] | CC50 at 2 h [3] | IC50 (Liver microsomes) | EC50 (Influenza A virus) |
| --- | --- | --- | --- | --- | --- |
| CCCCCCCCCCCC(=O)OCC1Oc2ccc([C@H]3Oc4cc(O)cc(O)c4C(=O)[C@@H]3O)cc2OC1c1ccc(O)c(OC)c1 (stereo partly drawn) | 40 | 2800 µM | 120 µM | 50.5 µM | 3 µM |
| CCCCCCCCCCCCCCCC(=O)Oc1cc(O)c2c(c1)O[C@H](c1ccc3c(c1)OC(c1ccc(O)c(OC)c1)C(CO)O3)[C@@H](O)C2=O (stereo partly drawn) |  | 3600 µM |  | 28.9 µM |  |
| COc1cc(C2Oc3cc([C@H]4Oc5cc(O)cc(O)c5C(=O)[C@@H]4O)ccc3OC2CO)ccc1O (stereo partly drawn) [SILIBININ] |  | 2100 µM | > 800 µM | 58.1 µM |  |
| CCCCCCCCCCCC(=O)Oc1cc(O)c2c(c1)O[C@H](c1ccc3c(c1)OC(c1ccc(O)c(OC)c1)C(CO)O3)[C@@H](O)C2=O (stereo partly drawn) | > 93.3 | 3000 µM | > 560 µM | 44.7 µM | 6 µM |
| CCCCCCCCCCCCCCCC(=O)OCC1Oc2ccc([C@H]3Oc4cc(O)cc(O)c4C(=O)[C@@H]3O)cc2OC1c1ccc(O)c(OC)c1 (stereo partly drawn) | > 160 | 3200 µM | > 480 µM | 51.9 µM | 3 µM |
| CCCCCCCC(=O)OCC1Oc2ccc([C@H]3Oc4cc(O)cc(O)c4C(=O)[C@@H]3O)cc2OC1c1ccc(O)c(OC)c1 (stereo partly drawn) |  | 3200 µM | 30 µM | 61.1 µM |  |
| CCCC(=O)OCC1Oc2ccc([C@H]3Oc4cc(O)cc(O)c4C(=O)[C@@H]3O)cc2OC1c1ccc(O)c(OC)c1 (stereo partly drawn) | 12.5 | 3400 µM | 300 µM | 91.7 µM | 24 µM |
| CCCC(=O)Oc1cc(O)c2c(c1)O[C@H](c1ccc3c(c1)OC(c1ccc(O)c(OC)c1)C(CO)O3)[C@@H](O)C2=O (stereo partly drawn) | 21.4 | 2300 µM | 300 µM | 101 µM | 14 µM |
| CCCCCCCC(=O)Oc1cc(O)c2c(c1)O[C@H](c1ccc3c(c1)OC(c1ccc(O)c(OC)c1)C(CO)O3)[C@@H](O)C2=O (stereo partly drawn) | 40 | 4000 µM | 240 µM | 117 µM | 6 µM |

Reference: ChEMBL document CHEMBL1154861, “Antioxidant and antiviral activities of silybin fatty acid conjugates” (Eur J Med Chem, 2010)
